# Published values from different studies.
# Compare with care: the assays were run in different laboratories.
Compound,system,setting,concentration
Cc1nc2ccc(OCc3ccc(C(F)(F)F)cc3)cc2[nH]1,"male BALB/c mouse, brain","oral, 10 mg/kg, 4 h",2000 ng/g
Cc1ccc2c(c1)C(=O)[C@]1(O)CCN(c3ccc4nc(C)ccc4c3)C1=N2,"mouse, plasma","intraperitoneal, 10 mg/kg, 30 min",700 nM
CC(C)n1ncc2c(C(=O)NCC3(C)CNC3)cc(C3CC3)nc21,"female BALB/c mouse, plasma","intraperitoneal, 50 mg/kg, 8 h",240 ng/mL
CC1(C)NC(=O)N(c2ccc(F)c(Br)c2)C1=O,"male Swiss mouse, plasma","oral, 100 mg/kg, 1 h",29700 ng/mL
CN(C)C(=O)c1cc2cnc(Nc3ccc(-c4ccc5c(=O)cc(N6CCOCC6)oc5c4)cc3)nc2n1C1CCCC1,"BALB/c mouse, brain","oral, 20 mg/kg, 24 h, single dose",5.3 ng/g
NCc1cc2c(cc1F)C(=O)N(C1CCC(=O)NC1=O)C2 (stereo not shown),"male CD-1 mouse, plasma","intravenous, 1 mg/kg, 4 h",2.8 ng/mL
CC1(C)NC(=O)N(c2ccc(F)c(S(C)(=O)=O)c2)C1=O,"male Swiss mouse, plasma","oral, 100 mg/kg, 48 h",20 ng/mL
CC(C)c1cc(C(=O)NCCN)c2cnn(C(C)C)c2n1,"female BALB/c mouse, plasma","intraperitoneal, 50 mg/kg, 15 min",2010 ng/mL
O=C1CCC(N2Cc3cc(CO)c(F)cc3C2=O)C(=O)N1 (stereo not shown),"male CD-1 mouse, plasma","intravenous, 1 mg/kg, 2 h",8.1 ng/mL
OCc1nc2ccc(NCc3ccc(C(F)(F)F)cc3)cc2[nH]1,"male BALB/c mouse, brain","oral, 10 mg/kg, 6 h",227 ng/g
CC(C)(C)S(=O)(=O)c1cc2c(Nc3ccc4scnc4c3)ncnc2cc1OCCOP(=O)(O)O,"BALB/c mouse, plasma","oral, 10 mg/kg, 2 h",145 ng/mL
O=C1CCC(N2Cc3cc(C4CCN(Cc5ccccc5)CC4)ccc3C2=O)C(=O)N1 (stereo not shown),"male CD-1 mouse, plasma","oral, 3 mg/kg, 1 h",235 ng/mL
CCOC(=O)c1c(NC(=O)CNC(C)C)sc2c1CCCCC2,"male mouse, brain","intraperitoneal, 100 mg/kg, 30 min",15800 ng/g
